From ChEMBL document CHEMBL4000194, “Design and Synthesis of a Series of l-trans-4-Substituted Prolines as Selective Antagonists for the Ionotropic Glutamate Receptors Including Functional and X-ray Crystallographic Studies of New Subtype Selective Kainic Acid Receptor Subtype 1 (GluK1) Antagonist …” (J Med Chem, 2017)

Assays:
[1] = Displacement of [3H]AMPA from AMPA receptor in rat brain synaptosomal membranes after 30 mins by TopCount microplate scintillation counting method; type: cell membranes
[2] = Displacement of [3H]kainic acid from kainate receptor in rat brain synaptosomal membranes after 60 mins by TopCount microplate scintillation counting method; type: cell membranes
[3] = Displacement of [3H]CGP39653 from NMDA receptor in rat brain synaptosomal membranes after 60 mins by TopCount microplate scintillation counting method; type: cell membranes
[4] = target: T1, Glutamate receptor ionotropic, kainate 1 (Rattus norvegicus, UniProt P22756); experiment: Displacement of [3H]NF608 from eGFP-fused recombinant rat full length GluK1 receptor expressed in HEK293T/17 cells by liquid scintillation counting method; type: cell-based
[5] = target: T2, Glutamate receptor ionotropic, kainate 2 (Rattus norvegicus, UniProt P42260); experiment: Displacement of [3H]kainic acid from eGFP-fused recombinant rat full length GluK2 receptor expressed in HEK293T/17 cells by liquid scintillation counting method; type: cell-based
[6] = target: Glutamate receptor ionotropic, kainate 3 (Rattus norvegicus, UniProt P42264); experiment: Displacement of [3H]kainic acid from eGFP-fused recombinant rat full length GluK3 receptor expressed in HEK293T/17 cells by liquid scintillation counting method; type: cell-based
Glutamate receptor 2 = Glutamate receptor 2 (Rattus norvegicus, UniProt P19491); experiment: Displacement of (RS)-[3H]AMPA from eGFP-fused recombinant rat full length GluA2 receptor expressed in HEK293T/17 cells by liquid scintillation counting method; type: cell-based
[7] = target: Excitatory amino acid transporter 2 (Homo sapiens, UniProt P43004); experiment: Inhibition of human EAAT2 expressed in HEK293 cells assessed as reduction in [3H]-D-Asp uptake after 15 mins by TopCount scintillation counting method; type: cell-based
[8] = target: T3, Excitatory amino acid transporter 3 (Homo sapiens, UniProt P43005); experiment: Inhibition of human EAAT3 expressed in HEK293 cells assessed as reduction in [3H]-D-Asp uptake after 15 mins by TopCount scintillation counting method; type: cell-based
T3 sequence (P43005 whole entry): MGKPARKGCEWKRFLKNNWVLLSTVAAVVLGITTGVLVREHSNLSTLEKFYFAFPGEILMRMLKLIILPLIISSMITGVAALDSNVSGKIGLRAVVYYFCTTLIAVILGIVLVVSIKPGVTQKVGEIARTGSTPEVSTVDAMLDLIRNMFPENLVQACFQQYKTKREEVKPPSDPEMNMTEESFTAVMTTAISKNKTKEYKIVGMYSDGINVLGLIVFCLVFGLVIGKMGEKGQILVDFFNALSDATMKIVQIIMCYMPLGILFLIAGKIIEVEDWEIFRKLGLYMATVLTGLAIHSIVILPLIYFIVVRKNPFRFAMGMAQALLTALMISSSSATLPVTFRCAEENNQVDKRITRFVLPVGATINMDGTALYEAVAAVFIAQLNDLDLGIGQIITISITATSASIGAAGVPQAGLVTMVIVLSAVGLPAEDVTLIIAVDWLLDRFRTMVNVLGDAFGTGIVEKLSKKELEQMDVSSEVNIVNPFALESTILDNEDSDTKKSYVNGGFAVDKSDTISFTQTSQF

[9] = target: Excitatory amino acid transporter 1 (Homo sapiens, UniProt P43003); experiment: Inhibition of human EAAT1 expressed in HEK293 cells assessed as reduction in [3H]-D-Asp uptake after 15 mins by TopCount scintillation counting method; type: cell-based
[10] = target: T1, Glutamate receptor ionotropic, kainate 1; experiment: Antagonist activity at recombinant rat full length GluK1 receptor expressed in HEK293T cells assessed as inhibition of glutamate induced increase in peak current at -100mV holding potential by patch-clamp method; type: cell-based
Procedure, shortened: (§1)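 Rat GluK1-2a or GluK2a cDNA was transiently co-transfected with eGFP into HEK293T/17 cells by calcium phosphate, 24 h after low-density plating on poly-D-lysine. Recordings were made 36–48 h after transfection. Outside-out patches at −100 mV received fast piezo applications of 1 mM Glu (250 ms). Antagonist was added to control and agonist solutions (final 0.001–300 μM). Peak current was taken as % of control (mean ± SEM, 3–5 responses per concentration), and IC50 was fitted with a Hill equation.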

[11] = target: T2, Glutamate receptor ionotropic, kainate 2; experiment: Antagonist activity at recombinant rat full length GluK2 receptor expressed in HEK293T cells assessed as inhibition of glutamate induced increase in peak current at -100mV holding potential by patch-clamp method; type: cell-based; procedure, shortened: as §1
[12] = target: T1, Glutamate receptor ionotropic, kainate 1; experiment: Displacement of [3H]-(2S,4R)-4-Methylglutamic acid from rat eGFP-fused GluK1 receptor LBD expressed in HEK293T/17 cells by liquid scintillation counting method; type: cell-based

Glutamate receptor 2, sequence (P19491 whole entry, the tested form may be a part): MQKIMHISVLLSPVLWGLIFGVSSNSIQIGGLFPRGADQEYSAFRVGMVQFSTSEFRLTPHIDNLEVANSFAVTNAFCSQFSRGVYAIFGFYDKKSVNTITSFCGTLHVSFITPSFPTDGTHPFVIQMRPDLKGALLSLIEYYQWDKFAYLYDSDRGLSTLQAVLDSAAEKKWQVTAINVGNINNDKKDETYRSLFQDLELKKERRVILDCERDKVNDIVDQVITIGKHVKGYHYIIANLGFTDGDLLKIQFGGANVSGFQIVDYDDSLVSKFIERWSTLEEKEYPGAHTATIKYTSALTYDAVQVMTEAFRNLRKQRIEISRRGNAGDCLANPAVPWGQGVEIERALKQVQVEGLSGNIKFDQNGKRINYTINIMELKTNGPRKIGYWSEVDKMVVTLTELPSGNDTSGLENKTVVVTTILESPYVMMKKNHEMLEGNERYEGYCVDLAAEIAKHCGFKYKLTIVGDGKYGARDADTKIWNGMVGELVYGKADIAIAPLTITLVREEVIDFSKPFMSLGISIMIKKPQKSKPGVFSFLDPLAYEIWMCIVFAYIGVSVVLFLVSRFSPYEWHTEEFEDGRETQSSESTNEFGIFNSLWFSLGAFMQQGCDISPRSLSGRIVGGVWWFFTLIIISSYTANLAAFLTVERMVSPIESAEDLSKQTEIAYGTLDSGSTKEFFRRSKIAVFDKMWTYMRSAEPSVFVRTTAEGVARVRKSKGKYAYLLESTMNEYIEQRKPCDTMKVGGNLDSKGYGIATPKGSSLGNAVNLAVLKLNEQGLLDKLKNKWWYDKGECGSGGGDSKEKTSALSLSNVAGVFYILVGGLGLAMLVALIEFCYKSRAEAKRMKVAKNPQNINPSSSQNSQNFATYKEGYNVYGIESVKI
Glutamate receptor ionotropic, kainate 3, sequence (P42264 whole entry, the tested form may be a part): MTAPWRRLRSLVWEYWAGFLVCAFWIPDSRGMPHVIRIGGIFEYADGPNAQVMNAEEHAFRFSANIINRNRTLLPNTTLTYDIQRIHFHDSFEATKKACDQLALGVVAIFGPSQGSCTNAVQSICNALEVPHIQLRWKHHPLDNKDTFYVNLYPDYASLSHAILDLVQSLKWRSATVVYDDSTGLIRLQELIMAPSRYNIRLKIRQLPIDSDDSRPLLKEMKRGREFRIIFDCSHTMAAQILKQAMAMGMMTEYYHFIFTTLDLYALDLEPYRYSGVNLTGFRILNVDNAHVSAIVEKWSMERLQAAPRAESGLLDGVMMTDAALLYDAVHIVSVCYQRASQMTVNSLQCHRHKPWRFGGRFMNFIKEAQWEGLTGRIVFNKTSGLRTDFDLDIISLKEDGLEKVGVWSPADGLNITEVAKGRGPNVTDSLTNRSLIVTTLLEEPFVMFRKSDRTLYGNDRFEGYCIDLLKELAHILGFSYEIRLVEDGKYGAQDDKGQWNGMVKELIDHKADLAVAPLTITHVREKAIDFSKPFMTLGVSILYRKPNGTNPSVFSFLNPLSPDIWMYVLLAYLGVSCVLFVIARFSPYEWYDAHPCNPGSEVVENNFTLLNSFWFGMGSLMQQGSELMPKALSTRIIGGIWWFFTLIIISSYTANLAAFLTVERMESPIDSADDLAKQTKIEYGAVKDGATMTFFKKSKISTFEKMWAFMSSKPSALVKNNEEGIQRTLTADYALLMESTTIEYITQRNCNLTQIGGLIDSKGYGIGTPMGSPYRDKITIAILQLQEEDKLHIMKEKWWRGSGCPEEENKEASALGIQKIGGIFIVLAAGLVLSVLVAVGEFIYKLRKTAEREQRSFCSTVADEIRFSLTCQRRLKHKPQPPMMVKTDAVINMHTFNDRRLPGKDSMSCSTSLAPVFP
Excitatory amino acid transporter 1, sequence (P43003 whole entry): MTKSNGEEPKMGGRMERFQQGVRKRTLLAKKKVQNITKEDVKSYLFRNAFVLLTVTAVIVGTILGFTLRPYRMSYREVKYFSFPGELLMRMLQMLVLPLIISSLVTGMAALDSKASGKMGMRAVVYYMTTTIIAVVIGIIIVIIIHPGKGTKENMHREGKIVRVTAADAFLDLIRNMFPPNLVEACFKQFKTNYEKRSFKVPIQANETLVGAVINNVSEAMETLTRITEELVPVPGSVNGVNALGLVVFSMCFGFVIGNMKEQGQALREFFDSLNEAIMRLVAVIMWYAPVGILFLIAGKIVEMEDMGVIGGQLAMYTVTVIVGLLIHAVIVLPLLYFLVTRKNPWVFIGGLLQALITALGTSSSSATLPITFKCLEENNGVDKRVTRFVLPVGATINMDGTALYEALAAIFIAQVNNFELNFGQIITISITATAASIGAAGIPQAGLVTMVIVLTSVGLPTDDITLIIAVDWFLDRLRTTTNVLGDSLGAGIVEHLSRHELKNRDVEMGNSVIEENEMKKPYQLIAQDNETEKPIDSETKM
Excitatory amino acid transporter 2, sequence (P43004 whole entry): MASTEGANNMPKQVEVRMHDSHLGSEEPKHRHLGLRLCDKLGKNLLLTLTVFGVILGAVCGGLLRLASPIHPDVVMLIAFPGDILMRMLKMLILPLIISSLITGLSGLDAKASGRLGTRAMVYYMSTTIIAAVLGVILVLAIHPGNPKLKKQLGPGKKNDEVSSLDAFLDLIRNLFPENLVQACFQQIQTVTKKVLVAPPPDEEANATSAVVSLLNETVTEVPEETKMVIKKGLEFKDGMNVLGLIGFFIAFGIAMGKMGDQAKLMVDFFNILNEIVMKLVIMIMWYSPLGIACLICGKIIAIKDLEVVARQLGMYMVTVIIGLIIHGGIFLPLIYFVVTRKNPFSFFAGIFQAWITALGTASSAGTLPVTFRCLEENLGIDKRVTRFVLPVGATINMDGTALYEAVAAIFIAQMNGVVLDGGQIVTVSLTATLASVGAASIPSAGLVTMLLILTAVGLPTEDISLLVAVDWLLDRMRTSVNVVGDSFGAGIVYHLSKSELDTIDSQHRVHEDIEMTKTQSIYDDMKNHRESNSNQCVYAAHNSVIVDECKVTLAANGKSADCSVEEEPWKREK
T2 sequence (P42260 whole entry, the tested form may be a part): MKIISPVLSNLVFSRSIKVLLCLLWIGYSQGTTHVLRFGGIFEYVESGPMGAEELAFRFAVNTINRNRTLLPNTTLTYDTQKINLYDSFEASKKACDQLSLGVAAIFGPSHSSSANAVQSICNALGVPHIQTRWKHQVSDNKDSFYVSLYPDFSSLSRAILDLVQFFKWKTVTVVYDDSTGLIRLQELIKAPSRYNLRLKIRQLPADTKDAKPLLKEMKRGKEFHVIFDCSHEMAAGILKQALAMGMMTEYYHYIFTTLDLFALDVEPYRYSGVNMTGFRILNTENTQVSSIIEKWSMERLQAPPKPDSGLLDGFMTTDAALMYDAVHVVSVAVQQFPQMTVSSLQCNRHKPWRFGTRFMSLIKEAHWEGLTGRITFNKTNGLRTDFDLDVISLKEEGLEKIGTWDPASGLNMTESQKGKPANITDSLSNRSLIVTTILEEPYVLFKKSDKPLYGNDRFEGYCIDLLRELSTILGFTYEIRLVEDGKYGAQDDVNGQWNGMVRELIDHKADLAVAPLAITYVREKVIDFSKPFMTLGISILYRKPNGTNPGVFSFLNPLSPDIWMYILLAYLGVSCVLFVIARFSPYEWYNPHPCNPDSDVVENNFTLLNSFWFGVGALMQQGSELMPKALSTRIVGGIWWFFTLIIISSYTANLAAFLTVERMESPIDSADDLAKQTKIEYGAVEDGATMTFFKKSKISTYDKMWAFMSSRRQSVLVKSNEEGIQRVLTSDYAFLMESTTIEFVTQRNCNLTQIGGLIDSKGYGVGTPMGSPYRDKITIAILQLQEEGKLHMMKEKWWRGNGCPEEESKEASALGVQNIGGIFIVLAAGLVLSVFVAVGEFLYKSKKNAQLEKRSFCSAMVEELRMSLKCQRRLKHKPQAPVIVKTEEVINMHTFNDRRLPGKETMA
T1 sequence (P22756 whole entry, the tested form may be a part): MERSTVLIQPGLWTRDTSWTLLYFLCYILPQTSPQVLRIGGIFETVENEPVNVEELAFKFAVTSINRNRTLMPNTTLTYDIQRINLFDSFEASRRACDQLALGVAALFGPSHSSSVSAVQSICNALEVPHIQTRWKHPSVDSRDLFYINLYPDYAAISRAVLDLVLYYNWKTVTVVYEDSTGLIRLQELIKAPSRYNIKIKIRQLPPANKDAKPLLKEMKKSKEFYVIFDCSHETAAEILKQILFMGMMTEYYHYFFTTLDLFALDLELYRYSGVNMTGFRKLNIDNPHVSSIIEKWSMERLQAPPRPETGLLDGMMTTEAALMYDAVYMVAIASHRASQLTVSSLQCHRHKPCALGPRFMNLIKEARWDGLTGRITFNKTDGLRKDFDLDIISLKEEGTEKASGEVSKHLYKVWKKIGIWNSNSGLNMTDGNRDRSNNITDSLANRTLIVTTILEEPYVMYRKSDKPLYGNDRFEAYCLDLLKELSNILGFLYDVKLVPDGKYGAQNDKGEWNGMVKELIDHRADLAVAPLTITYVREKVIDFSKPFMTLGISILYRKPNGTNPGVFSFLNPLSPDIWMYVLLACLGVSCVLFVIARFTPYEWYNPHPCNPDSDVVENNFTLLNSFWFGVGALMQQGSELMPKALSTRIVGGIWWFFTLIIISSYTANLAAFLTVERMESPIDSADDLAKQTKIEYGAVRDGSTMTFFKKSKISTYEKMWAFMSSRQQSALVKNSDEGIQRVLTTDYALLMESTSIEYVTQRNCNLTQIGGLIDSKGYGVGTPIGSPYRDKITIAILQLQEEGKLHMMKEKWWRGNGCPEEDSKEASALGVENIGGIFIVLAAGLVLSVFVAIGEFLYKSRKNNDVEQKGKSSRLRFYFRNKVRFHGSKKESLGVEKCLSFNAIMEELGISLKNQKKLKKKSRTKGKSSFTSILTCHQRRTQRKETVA

Row | Compound | Ki [1] [µM] | Ki [2] [µM] | Ki [3] [µM] | pKi [3] | Ki ([4]; read-out: Ki) [µM] | Ki [5] [µM] | Ki ([6]; read-out: Ki) [µM] | Ki (Glutamate receptor 2) [µM] | Ki ([6]; read-out: pKi (converted)) [µM] | IC50 [7] [µM] | IC50 [8] [µM] | IC50 [9] [µM] | Ki ([4]; read-out: pKi (converted)) [µM] | IC50 [10] [µM] | IC50 [11] [µM] | Ki [12] [µM]
1 | O=C(O)c1cccc(S[C@H]2CN[C@H](C(=O)O)C2)c1 | > 100 | > 100 | 78 | 4.11 | > 100 | > 100 | > 100 | – | – | – | – | – | – | – | – | –
2 | Cc1cccc(C(=O)O)c1O[C@H]1CN[C@H](C(=O)O)C1 | > 100 | > 100 | > 100 | – | 5.4 | > 1000 | > 100 | > 100 | – | – | – | – | – | – | – | –
3 | O=C(O)c1ccc(O[C@@H]2CN[C@H](C(=O)O)C2)cc1 | > 100 | > 100 | > 100 | – | > 100 | > 100 | > 100 | – | – | – | – | – | – | – | – | –
4 | O=C(O)c1c(O[C@H]2CN[C@H](C(=O)O)C2)ccc2ccccc12 | > 100 | > 100 | > 100 | – | 4.5 | > 100 | 137 | > 100 | 132 | – | – | – | – | – | – | –
5 | Cl.O=C(O)c1cccc(C[C@H]2CN[C@H](C(=O)O)C2)c1 | > 100 | > 100 | 69 | 4.18 | > 100 | > 100 | > 100 | – | – | – | – | – | – | – | – | –
6 | O=C(O)Cc1cccc(O[C@H]2CN[C@H](C(=O)O)C2)c1 | > 100 | > 100 | > 100 | – | > 100 | > 100 | > 100 | > 100 | – | – | – | – | – | – | – | –
7 | O=C(O)c1cccc(O[C@H]2CN[C@H](C(=O)O)C2)c1 | > 100 | > 100 | > 100 | – | 36 | > 100 | > 1000 | – | – | > 1000 | > 1000 | > 1000 | 33.1 | – | – | –
8 | O=C(O)c1ccccc1S[C@H]1CN[C@H](C(=O)O)C1 | > 100 | > 100 | 19 | 4.73 | 8.4 | > 100 | 22 | – | – | – | – | – | – | – | – | –
9 | O=C(O)c1cccc(O[C@@H]2CN[C@H](C(=O)O)C2)c1 | > 100 | > 100 | > 100 | – | > 100 | > 100 | > 100 | – | – | – | – | – | – | – | – | –
10 | O=C(O)c1cccc(S[C@@H]2CN[C@H](C(=O)O)C2)c1 | > 100 | > 100 | > 100 | – | > 100 | > 100 | > 100 | – | – | – | – | – | – | – | – | –
11 | O=C(O)c1ccc(O[C@H]2CN[C@H](C(=O)O)C2)c(C(=O)O)c1 | > 100 | > 100 | > 100 | – | 100 | > 1000 | > 100 | > 100 | – | – | – | – | – | – | – | –
12 | O=C(O)c1ccccc1O[C@H]1CN[C@H](C(=O)O)C1 | > 100 | > 100 | > 100 | – | 4 | > 100 | > 100 | – | – | > 1000 | > 1000 | > 1000 | – | 5.7 | > 100 | 2.27
13 | O=C(O)c1cc2ccccc2cc1O[C@H]1CN[C@H](C(=O)O)C1 | > 100 | > 100 | > 100 | – | 3.5 | > 1000 | > 100 | > 100 | – | – | – | – | – | – | – | –
14 | CC(=O)c1ccc(O[C@H]2CN[C@H](C(=O)O)C2)c(C(=O)O)c1 | > 100 | > 100 | > 100 | – | 4.7 | > 100 | 30 | > 100 | – | – | – | – | – | – | – | –
15 | O=C(O)c1ccccc1S[C@@H]1CN[C@H](C(=O)O)C1 | > 100 | > 100 | > 100 | – | > 100 | > 100 | > 100 | – | – | – | – | – | – | – | – | –
16 | O=C(O)c1ccc2ccccc2c1O[C@H]1CN[C@H](C(=O)O)C1 | > 100 | > 100 | > 100 | – | > 100 | > 100 | > 100 | > 100 | – | – | – | – | – | – | – | –
17 | O=C(O)Cc1ccccc1O[C@H]1CN[C@H](C(=O)O)C1 | > 100 | > 100 | > 100 | – | 24 | > 1000 | > 100 | > 100 | – | – | – | – | – | – | – | –
18 | Cl.O=C(O)c1ccc(O[C@H]2CN[C@H](C(=O)O)C2)cc1 | > 100 | > 100 | 81 | 4.11 | > 100 | > 100 | > 100 | – | – | > 1000 | > 1000 | > 1000 | – | – | – | –
19 | O=C(O)c1ccccc1O[C@@H]1CN[C@H](C(=O)O)C1 | > 100 | > 100 | > 100 | – | > 100 | > 100 | > 100 | – | – | > 1000 | > 1000 | > 1000 | – | – | – | –
20 | Cc1ccc(O[C@H]2CN[C@H](C(=O)O)C2)c(C(=O)O)c1 | > 100 | > 100 | > 100 | – | 24 | > 100 | > 100 | > 100 | – | – | – | – | – | – | – | –
